Data as given in ChEMBL document CHEMBL3098017, “Discovery and in Vivo Evaluation of Potent Dual CYP11B2 (Aldosterone Synthase) and CYP11B1 Inhibitors” (ACS Med Chem Lett, 2013).

How the values were obtained:
Rattus norvegicus [1] = test: Reduction of angiotensin 2-stimulated plasma aldosterone time-weighted average (0 to 8 hrs) in Sprague-Dawley rat at 1 mg/kg, po; type: functional; set-up: scale not given: the % may be the effect or the level left
How it was run: (§1)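 Angiotensin-II infusion in Sprague–Dawley rats (n = 3) raised baseline plasma aldosterone; oral dosing in corn starch/water or HCl (1.5 equiv of 1 N)/cornstarch/water; plasma sampled at set times; time-weighted average drug level 0–8 h; time-weighted average % fall in plasma aldosterone from baseline.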

Rattus norvegicus [2] = test: Time-weighted average (0 to 8 hrs) in Sprague-Dawley rat at 1 mg/kg, po; type: ADME, organism-based; set-up: dose 1 mg/kg, route oral; settings: in vivo; how it was run: as §1
[3] = Oral bioavailability in Sprague-Dawley rat at 1 mg/kg; type: ADME, organism-based; settings: in vivo
How it was run: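 Sprague–Dawley rats (n = 3), oral dose in corn starch/water or HCl (1.5 equiv of 1 N)/cornstarch/water; %F calculated against a 0.3 mg/kg intra-arterial dose.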

[4] = target: T1, Cytochrome P450 11B2, mitochondrial (Homo sapiens, UniProt P19099); test: Inhibition of CYP11B2 in human NCI-H295R cells assessed as inhibition of angiotensin-2-induced aldosterone production after 24 hrs by RIA; type: cell-based
T1 sequence (P19099 whole entry): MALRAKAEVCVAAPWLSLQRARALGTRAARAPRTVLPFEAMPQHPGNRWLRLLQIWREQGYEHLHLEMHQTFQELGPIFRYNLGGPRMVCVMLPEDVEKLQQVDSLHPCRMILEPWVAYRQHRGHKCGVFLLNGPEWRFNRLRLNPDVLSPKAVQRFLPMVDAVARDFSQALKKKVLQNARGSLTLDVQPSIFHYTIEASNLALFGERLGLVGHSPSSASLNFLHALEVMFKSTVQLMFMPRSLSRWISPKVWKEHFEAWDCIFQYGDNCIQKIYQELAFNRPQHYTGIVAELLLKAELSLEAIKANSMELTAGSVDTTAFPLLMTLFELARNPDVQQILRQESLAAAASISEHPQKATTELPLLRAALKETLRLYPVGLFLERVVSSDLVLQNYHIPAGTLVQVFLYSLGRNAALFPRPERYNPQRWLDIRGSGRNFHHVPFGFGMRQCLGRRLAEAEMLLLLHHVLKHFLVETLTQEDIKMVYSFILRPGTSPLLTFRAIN

[5] = target: T2, Cytochrome P450 11B1, mitochondrial (Homo sapiens, UniProt P15538); test: Inhibition of human recombinant CYP11B1 using 11-deoxycortisol as substrate by cell-based assay
T2 sequence (P15538 whole entry): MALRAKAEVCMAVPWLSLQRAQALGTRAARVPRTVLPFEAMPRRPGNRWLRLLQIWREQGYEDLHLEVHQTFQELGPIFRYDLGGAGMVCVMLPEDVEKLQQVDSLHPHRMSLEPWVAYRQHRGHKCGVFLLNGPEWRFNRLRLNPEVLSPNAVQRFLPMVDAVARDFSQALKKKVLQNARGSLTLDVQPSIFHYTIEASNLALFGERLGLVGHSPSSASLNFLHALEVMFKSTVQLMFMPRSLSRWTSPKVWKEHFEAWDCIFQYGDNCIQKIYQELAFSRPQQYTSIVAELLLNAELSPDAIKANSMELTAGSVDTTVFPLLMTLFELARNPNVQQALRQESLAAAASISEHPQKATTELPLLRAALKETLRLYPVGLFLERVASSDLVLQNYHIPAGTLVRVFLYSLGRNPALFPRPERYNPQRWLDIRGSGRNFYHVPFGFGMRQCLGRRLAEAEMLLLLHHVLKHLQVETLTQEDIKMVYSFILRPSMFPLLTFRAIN

[6] = target: T1, Cytochrome P450 11B2, mitochondrial; test: Inhibition of human recombinant CYP11B2 using 11-deoxycorticosterone as substrate by cell-based assay
Aromatase = target: T3, Aromatase (Homo sapiens, UniProt P11511)
T3 sequence (P11511 whole entry): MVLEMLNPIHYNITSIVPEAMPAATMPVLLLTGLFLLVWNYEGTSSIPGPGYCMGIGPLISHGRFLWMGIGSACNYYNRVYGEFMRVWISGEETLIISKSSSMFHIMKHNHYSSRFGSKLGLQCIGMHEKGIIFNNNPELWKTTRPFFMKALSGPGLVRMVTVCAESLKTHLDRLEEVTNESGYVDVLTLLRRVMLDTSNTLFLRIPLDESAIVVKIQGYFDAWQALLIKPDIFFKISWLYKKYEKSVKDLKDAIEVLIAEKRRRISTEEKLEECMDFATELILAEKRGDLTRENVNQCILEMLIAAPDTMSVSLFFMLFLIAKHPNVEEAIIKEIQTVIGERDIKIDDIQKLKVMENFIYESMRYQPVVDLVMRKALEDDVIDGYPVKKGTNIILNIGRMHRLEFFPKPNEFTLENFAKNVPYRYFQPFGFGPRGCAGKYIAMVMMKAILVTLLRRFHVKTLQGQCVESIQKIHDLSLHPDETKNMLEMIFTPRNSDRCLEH

CYP19 (aromatase) = target: T4, CYP19 (aromatase) (Homo sapiens, UniProt P11511); test: Inhibition of human CYP19 at 1 uM preincubated for 10 mins followed by protein addition measured after 90 mins by fluorimetric analysis relative to control
T4 sequence (P11511 whole entry): T3 sequence (P11511 whole entry)

[7] = target: T5, Cytochrome P450 11B1, mitochondrial (Rattus norvegicus, UniProt P15393); test: Inhibition of rat recombinant CYP11B1 using 11-deoxycortisol as substrate by cell-based assay
T5 sequence (P15393 whole entry): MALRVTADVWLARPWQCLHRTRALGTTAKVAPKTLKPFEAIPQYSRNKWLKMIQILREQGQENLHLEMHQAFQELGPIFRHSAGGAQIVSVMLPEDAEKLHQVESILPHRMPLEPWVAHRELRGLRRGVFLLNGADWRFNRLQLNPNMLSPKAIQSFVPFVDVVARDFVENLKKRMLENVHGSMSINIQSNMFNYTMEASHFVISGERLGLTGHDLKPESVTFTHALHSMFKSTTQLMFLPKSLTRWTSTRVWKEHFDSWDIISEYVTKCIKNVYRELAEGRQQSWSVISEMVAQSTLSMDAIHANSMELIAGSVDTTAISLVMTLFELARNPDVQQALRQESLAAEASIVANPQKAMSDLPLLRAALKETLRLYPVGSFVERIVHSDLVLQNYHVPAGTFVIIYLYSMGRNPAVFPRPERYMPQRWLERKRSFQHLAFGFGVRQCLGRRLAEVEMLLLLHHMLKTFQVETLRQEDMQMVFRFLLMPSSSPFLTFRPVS

[8] = target: T6, Cytochrome P450 11B2, mitochondrial (Rattus norvegicus, UniProt P30099); test: Inhibition of rat recombinant CYP11B2 using 11-deoxycorticosterone as substrate by cell-based assay
T6 sequence (P30099 whole entry): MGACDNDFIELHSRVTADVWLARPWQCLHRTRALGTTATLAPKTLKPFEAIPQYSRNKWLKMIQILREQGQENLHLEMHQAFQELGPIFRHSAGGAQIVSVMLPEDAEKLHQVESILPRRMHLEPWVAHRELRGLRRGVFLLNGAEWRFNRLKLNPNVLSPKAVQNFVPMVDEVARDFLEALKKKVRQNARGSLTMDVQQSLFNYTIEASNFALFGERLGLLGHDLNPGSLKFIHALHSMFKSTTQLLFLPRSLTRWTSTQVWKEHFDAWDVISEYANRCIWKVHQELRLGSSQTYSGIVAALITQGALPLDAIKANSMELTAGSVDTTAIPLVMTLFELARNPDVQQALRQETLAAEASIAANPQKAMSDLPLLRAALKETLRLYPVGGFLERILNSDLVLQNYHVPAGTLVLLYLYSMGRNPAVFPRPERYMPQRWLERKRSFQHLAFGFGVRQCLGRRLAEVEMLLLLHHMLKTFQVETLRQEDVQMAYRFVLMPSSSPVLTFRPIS

Cytochrome P450 2D6 = Cytochrome P450 2D6 (Homo sapiens, UniProt P10635)
Sequence of Cytochrome P450 2D6 (P10635 whole entry): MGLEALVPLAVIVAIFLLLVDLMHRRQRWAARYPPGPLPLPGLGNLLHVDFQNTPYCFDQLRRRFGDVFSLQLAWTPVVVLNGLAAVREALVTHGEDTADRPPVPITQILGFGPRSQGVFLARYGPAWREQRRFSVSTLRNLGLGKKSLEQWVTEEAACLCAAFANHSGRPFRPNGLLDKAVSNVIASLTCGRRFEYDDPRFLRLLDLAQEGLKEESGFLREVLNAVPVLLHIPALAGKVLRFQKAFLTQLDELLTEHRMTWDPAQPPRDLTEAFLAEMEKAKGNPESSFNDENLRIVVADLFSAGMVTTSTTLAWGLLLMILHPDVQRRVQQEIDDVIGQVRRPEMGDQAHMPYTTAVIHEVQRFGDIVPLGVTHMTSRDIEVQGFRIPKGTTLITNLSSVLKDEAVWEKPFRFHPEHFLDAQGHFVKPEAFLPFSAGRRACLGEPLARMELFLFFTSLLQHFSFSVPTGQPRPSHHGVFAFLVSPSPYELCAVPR

Cytochrome P450 2C9 = Cytochrome P450 2C9 (Homo sapiens, UniProt P11712)
Sequence of Cytochrome P450 2C9 (P11712 whole entry): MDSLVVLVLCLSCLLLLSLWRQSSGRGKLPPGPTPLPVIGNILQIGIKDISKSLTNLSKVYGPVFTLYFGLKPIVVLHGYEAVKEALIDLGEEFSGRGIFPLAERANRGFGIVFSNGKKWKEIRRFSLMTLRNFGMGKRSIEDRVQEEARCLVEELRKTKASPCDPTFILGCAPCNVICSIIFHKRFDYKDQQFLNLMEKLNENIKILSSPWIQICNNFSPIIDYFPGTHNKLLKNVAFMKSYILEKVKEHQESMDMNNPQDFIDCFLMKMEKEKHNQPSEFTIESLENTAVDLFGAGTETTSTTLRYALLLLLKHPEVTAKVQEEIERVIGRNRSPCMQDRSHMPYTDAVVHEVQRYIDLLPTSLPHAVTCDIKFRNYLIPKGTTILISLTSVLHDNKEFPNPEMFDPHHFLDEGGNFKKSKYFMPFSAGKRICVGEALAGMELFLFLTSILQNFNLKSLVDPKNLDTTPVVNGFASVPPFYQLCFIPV

Cave (Rattus norvegicus [2]) [nM]	bioavailability [3] [%]	IC50 [4] [nM]	inhibition at 1.5 h, 1 µM (CYP19 (aromatase)) [%]	SMILES	Activity (Rattus norvegicus [1]) [%]	also measured
152	8	2	–	Fc1ccc(-c2ccccc2[C@H]2CCCCc3cncn32)cc1	73	–
4	< 1	2	–	c1ccc(-c2ccccc2[C@H]2CCCCc3cncn32)cc1	27	–
–	–	42	–	N#Cc1ccc([C@H]2CCCCc3cncn32)c(F)c1	69	IC50 [5]: 7.2 nM; IC50 [6]: 3.2 nM; IC50 (Aromatase): 1100 nM
–	–	16	100	N#Cc1ccc([C@H]2CCCCc3cncn32)c(Cl)c1	–	–
–	–	520	–	COc1cc(C#N)ccc1[C@H]1CCCCc2cncn21	–	–
6	1	17	–	COC(=O)[C@]1(c2ccc(C#N)cc2Cl)CCc2cncn21	81	IC50 (Aromatase): 50 nM
–	–	3	–	COC(=O)[C@]1(c2ccc(C#N)cc2OC)CCc2cncn21	–	–
–	–	351	–	COC(=O)[C@]1(c2ccc(C#N)cc2F)CCc2cncn21	–	–
–	–	1.5	95	N#Cc1ccc([C@@]2(C(=O)OCc3ccc(F)cc3)CCc3cncn32)c(Cl)c1	–	IC50 [5]: < 0.1 nM; IC50 [6]: 3.8 nM
15	8	5	45	COc1cc(C#N)ccc1[C@@]1(C(=O)N(C)Cc2ccc(F)cc2)CCc2cncn21	35	–
–	–	441	–	c1ccc(-c2ccccc2[C@H]2CCc3cncn32)cc1	–	–
–	–	140	–	Fc1ccc(-c2ccccc2[C@H]2CCc3cncn32)cc1	–	–
152	59	13	–	N#Cc1ccc([C@H]2CCc3cncn32)c(Cl)c1	51	–
33	18	5	80	COc1cc(C#N)ccc1[C@H]1CCc2cncn21	50	–
–	–	8	87	Cc1cc(C#N)ccc1[C@H]1CCc2cncn21	–	IC50 [7]: 386 nM; IC50 [8]: 24 nM; IC50 [5]: 1.5 nM; IC50 [6]: 0.9 nM
–	–	10	47	N#Cc1ccc([C@H]2CCc3cncn32)c(Br)c1	–	–
–	–	56	–	N#Cc1ccc([C@H]2CCCc3cncn32)c(-c2ccccc2)c1	–	–
–	–	37	–	c1ccc(-c2ccccc2[C@H]2CCCc3cncn32)cc1	–	–
–	–	87	20	N#Cc1ccc([C@H]2CCCc3cncn32)c(F)c1	–	–
6	1	1	–	N#Cc1ccc([C@H]2CCCCc3cncn32)c(-c2ccc(F)cc2)c1	66	IC50 [7]: 0.3 nM; IC50 [8]: 1 nM; IC50 [5]: 0.3 nM; IC50 [6]: 0.4 nM
–	–	792	99	N#Cc1ccc(C2CCCc3cncn32)c(Cl)c1 (racemic)	–	–
–	–	464	100	Cc1cc(C#N)ccc1C1CCCc2cncn21 (racemic)	–	–
–	–	390	100	COc1cc(C#N)ccc1C1CCCc2cncn21 (racemic)	–	–
377	42	–	–	N#Cc1ccc([C@H]2CCc3cncn32)c(F)c1 [OSILODROSTAT]	65	IC50 [8]: 111 nM; IC50 (Cytochrome P450 2D6): > 10000 nM; IC50 (Cytochrome P450 2C9): > 10000 nM
